Activity and IC50 data for eight compounds are collected here from ChEMBL document CHEMBL4665791 (J Med Chem, 2020).

Data set [1] is described as follows: Cytotoxicity against human iPSC-derived neurons assessed as decrease in SNAP25 signal. In kind it is tissue-based. The settings on record: induced pluripotent stem cell-derived neuron.
The nature of data set [2]: Cytotoxicity against human iPSC-derived neurons assessed as effect on cell-rounding. In kind it is tissue-based. The settings on record: induced pluripotent stem cell-derived neuron.
For data set [3], the system named is HEK293. As to the kind of experiment: Cytotoxicity against HEK293 cells assessed inhibition of cell proliferation after 24 hrs by MTT assay. In kind it is cell-based. The note with it: Homo sapiens, HEK293, 24 h. The procedure, abridged: (§1)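 HEK293T cells in DMEM with 10% FBS and 1% Pen Strep were seeded at 5,000 cells/well and left 24 h at 37 °C, 5% CO2. Compounds were then added as 2-fold dilutions from 100 to 3.13 μM (1% DMSO) for 24 h. MTT was added for 4 h, and formazan was dissolved in acidified isopropanol. A570 was read with 630 nm background subtracted, normalized to DMSO control, and fitted with a four-parameter curve for IC50.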

In data set [4] the test system is HEK293. As to the kind of experiment: Cytotoxicity against HEK293 cells assessed inhibition of cell proliferation up to 100 uM after 24 hrs by MTT assay. The class given is cell-based. The note with it: human, hek293, 24 h. The essentials: as §1

Consider `CS(=O)(=O)SCCCCCNC(=O)CC(CC(=O)NO)c1ccc(Cl)cc1Cl` (configuration not stated), for which the Activity entry in data set [1] and in data set [2] was “Toxic” throughout.

`CS(=O)(=O)SCCCCCN(O)C(=O)/C=C/c1ccc(Cl)cc1Cl`: the Activity entry in data set [1] and in data set [2] was “Non-Toxic” each time.

Compound `CS(=O)(=O)SCCCCCCN(O)C(=O)/C=C/c1ccc(Cl)cc1Cl` gave a half-maximal inhibitory concentration (IC50) in the data set on HEK293 [3] of 60 µM. Moreover, the Activity entry in data set [1] and in data set [2] was “Non-Toxic” throughout.

Turning to `CS(=O)(=O)SCCCCCCNC(=O)CC(CC(=O)NO)c1ccc(Cl)cc1Cl` (configuration not stated), the Activity result in data set [1] and in data set [2] was “Toxic” each time.

With `CCCCCNC(=O)CC(CC(=O)NO)c1ccc(Cl)cc1Cl` (configuration not stated), in the data set with HEK293 [4], the Activity result was “Non-Toxic”.

Regarding `CS(=O)(=O)SCCCCNC(=O)CC(CC(=O)NO)c1ccc(Cl)cc1Cl` (configuration not stated), the Activity entry in data set [1] and in data set [2] was “Toxic” in each case.

Turning to `CS(=O)(=O)SCCCCCCCN(O)C(=O)/C=C/c1ccc(Cl)cc1Cl`, the Activity result in data set [1] and in data set [2] was “Non-Toxic” throughout.

For `CS(=O)(=O)SCCCNC(=O)CC(CC(=O)NO)c1ccc(Cl)cc1Cl` (configuration not stated), the Activity result was “Non-Toxic” in the data set with HEK293 [4], “Toxic” in data set [1] and “Toxic” in data set [2].
